Test results taken from article PMC6850587 (Neurogastroenterology and Motility, 2019).

Assays:
[1] = molecular target: T1, rat recombinant δ-opioid receptor (Rattus norvegicus, UniProt P33533); experiment: […]-GTPγS binding functional assay; type: biochemical
[2] = molecular target: T2, recombinant human κ-opioid receptor (Homo sapiens, UniProt P41145); experiment: […]-GTPγS binding functional assay; type: biochemical; conditions: antagonist mode, against agonist
[3] = molecular target: T2, recombinant human κ-opioid receptor; experiment: […]-GTPγS binding functional assay; type: biochemical
[4] = molecular target: T3, recombinant human μ-opioid receptor (Homo sapiens, UniProt P35372); experiment: radioligand displacement, [3H]-DAMGO; type: binding
[5] = molecular target: T1, rat recombinant δ-opioid receptor; experiment: […]-GTPγS binding functional assay; type: biochemical; conditions: antagonist mode, against agonist
[6] = molecular target: T4, rat recombinant κ-opioid receptor (Rattus norvegicus, UniProt P34975); experiment: […]-GTPγS binding functional assay; type: biochemical
[7] = molecular target: T3, recombinant human μ-opioid receptor; experiment: […]-GTPγS binding functional assay; type: biochemical
[8] = molecular target: T1, rat recombinant δ-opioid receptor; experiment: radioligand displacement, [3H]-DADLE; type: binding
How it was run: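 δ-Opioid receptor sites labelled with [³H]-DADLE and displaced by test compound. The IC₅₀ is the concentration inhibiting 50% of specific binding. Ki = IC₅₀/(1 + L/Kd), where L is the radioligand concentration and the radioligand Kd comes from Scatchard plot analysis. Duplicate measurements in two or three independent experiments; data where fitting failed were excluded.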

[9] = molecular target: T5, rat recombinant μ-opioid receptor (Rattus norvegicus, UniProt P33535); experiment: […]-GTPγS binding functional assay; type: biochemical; conditions: antagonist mode, against agonist
[10] = molecular target: T4, rat recombinant κ-opioid receptor; experiment: […]-GTPγS binding functional assay; type: biochemical; remark: listed apart in the source
[11] = molecular target: T2, recombinant human κ-opioid receptor; experiment: radioligand displacement, [3H]-U-69, […]; type: binding
[12] = molecular target: T4, rat recombinant κ-opioid receptor; experiment: […]-GTPγS binding functional assay; type: biochemical; conditions: antagonist mode, against agonist
[13] = molecular target: T6, recombinant human δ-opioid receptor (Homo sapiens, UniProt P41143); experiment: […]-GTPγS binding functional assay; type: biochemical
[14] = molecular target: T3, recombinant human μ-opioid receptor; experiment: […]-GTPγS binding functional assay; type: biochemical; conditions: antagonist mode, against agonist
[15] = molecular target: T6, recombinant human δ-opioid receptor; experiment: radioligand displacement, [3H]-DADLE; type: binding
[16] = molecular target: T5, rat recombinant μ-opioid receptor; experiment: radioligand displacement, [3H]-DAMGO; type: binding
[17] = molecular target: T5, rat recombinant μ-opioid receptor; experiment: […]-GTPγS binding functional assay; type: biochemical
[18] = molecular target: T6, recombinant human δ-opioid receptor; experiment: […]-GTPγS binding functional assay; type: biochemical; conditions: antagonist mode, against agonist

T6 sequence (P41143 whole entry): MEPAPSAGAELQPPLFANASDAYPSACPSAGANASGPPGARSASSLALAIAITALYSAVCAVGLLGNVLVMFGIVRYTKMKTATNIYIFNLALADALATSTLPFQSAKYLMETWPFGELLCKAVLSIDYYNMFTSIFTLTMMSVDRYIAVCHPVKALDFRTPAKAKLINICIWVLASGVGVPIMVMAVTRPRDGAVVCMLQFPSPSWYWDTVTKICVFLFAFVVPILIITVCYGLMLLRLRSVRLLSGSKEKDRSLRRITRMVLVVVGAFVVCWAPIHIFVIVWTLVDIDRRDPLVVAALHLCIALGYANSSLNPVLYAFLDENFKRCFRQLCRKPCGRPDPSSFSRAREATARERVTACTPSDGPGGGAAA
T1 sequence (P33533 whole entry): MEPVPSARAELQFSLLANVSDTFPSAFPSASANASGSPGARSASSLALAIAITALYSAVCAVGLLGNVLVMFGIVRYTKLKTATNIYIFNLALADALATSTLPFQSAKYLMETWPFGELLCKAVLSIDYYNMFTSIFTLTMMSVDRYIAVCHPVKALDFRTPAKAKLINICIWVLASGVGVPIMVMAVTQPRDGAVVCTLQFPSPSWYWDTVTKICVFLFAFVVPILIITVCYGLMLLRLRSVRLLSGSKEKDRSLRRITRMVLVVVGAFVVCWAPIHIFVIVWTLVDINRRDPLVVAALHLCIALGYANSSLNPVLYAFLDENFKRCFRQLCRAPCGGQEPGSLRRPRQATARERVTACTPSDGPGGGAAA
T3 sequence (P35372 whole entry): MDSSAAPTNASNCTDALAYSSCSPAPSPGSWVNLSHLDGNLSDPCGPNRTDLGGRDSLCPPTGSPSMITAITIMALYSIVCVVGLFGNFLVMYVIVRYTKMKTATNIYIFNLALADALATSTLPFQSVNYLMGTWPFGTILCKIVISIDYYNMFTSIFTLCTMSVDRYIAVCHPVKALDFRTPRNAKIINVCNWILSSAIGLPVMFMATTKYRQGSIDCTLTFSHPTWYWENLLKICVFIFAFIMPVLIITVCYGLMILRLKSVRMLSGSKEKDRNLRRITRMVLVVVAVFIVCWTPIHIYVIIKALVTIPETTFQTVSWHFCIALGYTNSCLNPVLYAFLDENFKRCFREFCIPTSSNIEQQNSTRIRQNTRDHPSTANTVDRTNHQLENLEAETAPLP
T5 sequence (P33535 whole entry): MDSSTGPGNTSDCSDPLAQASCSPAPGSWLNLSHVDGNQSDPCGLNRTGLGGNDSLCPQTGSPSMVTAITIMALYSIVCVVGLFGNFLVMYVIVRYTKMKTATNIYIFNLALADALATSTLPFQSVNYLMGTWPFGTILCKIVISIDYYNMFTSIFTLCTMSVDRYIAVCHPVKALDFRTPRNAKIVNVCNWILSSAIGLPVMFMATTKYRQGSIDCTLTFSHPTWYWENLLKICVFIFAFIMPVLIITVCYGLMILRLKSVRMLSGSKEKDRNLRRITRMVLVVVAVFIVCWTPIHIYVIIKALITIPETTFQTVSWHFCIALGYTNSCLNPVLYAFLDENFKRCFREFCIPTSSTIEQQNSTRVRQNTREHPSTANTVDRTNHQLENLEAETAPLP
T4 sequence (P34975 whole entry): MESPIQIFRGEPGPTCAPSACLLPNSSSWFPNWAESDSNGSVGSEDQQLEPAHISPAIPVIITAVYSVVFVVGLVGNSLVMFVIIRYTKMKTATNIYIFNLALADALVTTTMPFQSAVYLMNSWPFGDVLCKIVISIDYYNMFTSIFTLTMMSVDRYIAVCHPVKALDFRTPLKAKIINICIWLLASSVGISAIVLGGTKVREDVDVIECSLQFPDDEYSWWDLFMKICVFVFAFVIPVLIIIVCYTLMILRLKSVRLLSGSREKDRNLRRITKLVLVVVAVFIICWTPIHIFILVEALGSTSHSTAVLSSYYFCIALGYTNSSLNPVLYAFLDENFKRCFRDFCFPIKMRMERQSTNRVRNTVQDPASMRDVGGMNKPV
T2 sequence (P41145 whole entry): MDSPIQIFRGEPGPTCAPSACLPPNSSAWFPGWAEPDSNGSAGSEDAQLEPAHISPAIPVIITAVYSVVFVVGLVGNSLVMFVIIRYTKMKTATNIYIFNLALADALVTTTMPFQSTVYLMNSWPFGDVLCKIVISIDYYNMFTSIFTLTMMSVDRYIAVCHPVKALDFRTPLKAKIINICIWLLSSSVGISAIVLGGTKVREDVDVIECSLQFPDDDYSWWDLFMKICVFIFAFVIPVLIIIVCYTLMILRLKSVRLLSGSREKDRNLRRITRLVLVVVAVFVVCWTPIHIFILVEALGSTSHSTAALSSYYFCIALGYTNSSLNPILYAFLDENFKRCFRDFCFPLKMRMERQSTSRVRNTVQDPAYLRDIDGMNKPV

Compound: CC(C)(NC(=O)C1=C(O)[C@@H]2Oc3c(O)ccc4c3[C@@]23CCN(CC2CC2)[C@H](C4)[C@]3(O)C1)c1nc(-c2ccccc2)no1 [naldemedine]
- EC50 [1]: > 10000 nM
- Antagonist activity (nmol L^-1) / κ [2]: 0.44 nmol/L
- EC50 [3]: > 10000 nM
- Ki [4]: 0.34 ± 0.03 nM
- Antagonist activity (nmol L^-1) / δ [5]: 0.22 ± 0.02 nmol/L
- EC50 [6]: > 10000 nM
- EC50 [7]: > 10000 nM
- Ki [8]: 0.96 ± 0.06 nM
- Antagonist activity (nmol L^-1) / μ [9]: 0.56 ± 0.02 nmol/L
- IC50 [10]: 12.2 ± 0.57 nM
- Ki [11]: 0.94 nM
- Antagonist activity (nmol L^-1) / κ [12]: 0.49 ± 0.02 nmol/L
- EC50 [13]: > 10000 nM
- Antagonist activity (nmol L^-1) / μ [14]: 0.50 ± 0.05 nmol/L
- Ki [15]: 0.43 ± 0.08 nM
- Ki [16]: 1.4 ± 0.24 nM
- EC50 [17]: > 10000 nM
- Antagonist activity (nmol L^-1) / δ [18]: 0.27 ± 0.03 nmol/L
